Reference: ChEMBL document CHEMBL4406804, “Discovery of a Potent Steroidal Glucocorticoid Receptor Antagonist with Enhanced Selectivity against the Progesterone and Androgen Receptors (OP-3633)” (J Med Chem, 2019)
Active and inactive are the calls of the source. The rule behind the calls is not given here.

Assays:
Format in all cases: cell-based
[1] = target: T1, Progesterone receptor (Homo sapiens) (UniProt P06401); assay: Agonist activity at human progesterone receptor expressed in CHO-K1 cells harboring firefly luciferase gene after 20 hrs by One-Glo luciferase reporter gene assay
T1 sequence (whole entry): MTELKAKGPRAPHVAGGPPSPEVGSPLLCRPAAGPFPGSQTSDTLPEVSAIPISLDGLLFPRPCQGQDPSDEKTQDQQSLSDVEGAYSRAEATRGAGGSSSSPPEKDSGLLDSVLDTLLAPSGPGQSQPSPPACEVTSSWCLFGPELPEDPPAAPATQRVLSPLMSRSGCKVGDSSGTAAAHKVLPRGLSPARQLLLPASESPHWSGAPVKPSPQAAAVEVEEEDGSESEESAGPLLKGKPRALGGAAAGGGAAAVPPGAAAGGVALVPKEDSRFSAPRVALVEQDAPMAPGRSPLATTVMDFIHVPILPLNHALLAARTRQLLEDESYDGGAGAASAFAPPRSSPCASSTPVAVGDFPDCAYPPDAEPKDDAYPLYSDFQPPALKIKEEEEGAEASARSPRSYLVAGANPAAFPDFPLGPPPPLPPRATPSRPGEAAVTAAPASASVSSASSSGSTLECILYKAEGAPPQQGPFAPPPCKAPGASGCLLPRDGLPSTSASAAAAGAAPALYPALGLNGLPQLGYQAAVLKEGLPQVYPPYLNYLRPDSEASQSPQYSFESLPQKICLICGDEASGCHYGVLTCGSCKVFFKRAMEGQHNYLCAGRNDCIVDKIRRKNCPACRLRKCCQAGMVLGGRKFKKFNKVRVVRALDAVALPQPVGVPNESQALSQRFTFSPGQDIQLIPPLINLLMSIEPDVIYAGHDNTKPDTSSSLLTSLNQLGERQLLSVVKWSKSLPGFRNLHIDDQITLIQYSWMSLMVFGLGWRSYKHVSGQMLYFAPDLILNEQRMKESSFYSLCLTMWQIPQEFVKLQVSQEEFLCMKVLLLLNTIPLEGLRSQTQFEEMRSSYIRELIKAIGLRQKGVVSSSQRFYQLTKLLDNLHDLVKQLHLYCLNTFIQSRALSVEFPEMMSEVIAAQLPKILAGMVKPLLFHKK
Summary of the method: (§1)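 Cell-based luciferase reporter assays for GR, AR and PR, run in agonist and antagonist modes. Potency and Emax are averages of at least two determinations, reported with SD.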

[2] = target: T2, Androgen receptor (Homo sapiens, UniProt P10275); assay: Antagonist activity at human androgen receptor in human LNCAP cells harboring firefly luciferase gene after 20 hrs by One-Glo luciferase reporter gene assay; summary of the method: as §1
T2 sequence (P10275 whole entry): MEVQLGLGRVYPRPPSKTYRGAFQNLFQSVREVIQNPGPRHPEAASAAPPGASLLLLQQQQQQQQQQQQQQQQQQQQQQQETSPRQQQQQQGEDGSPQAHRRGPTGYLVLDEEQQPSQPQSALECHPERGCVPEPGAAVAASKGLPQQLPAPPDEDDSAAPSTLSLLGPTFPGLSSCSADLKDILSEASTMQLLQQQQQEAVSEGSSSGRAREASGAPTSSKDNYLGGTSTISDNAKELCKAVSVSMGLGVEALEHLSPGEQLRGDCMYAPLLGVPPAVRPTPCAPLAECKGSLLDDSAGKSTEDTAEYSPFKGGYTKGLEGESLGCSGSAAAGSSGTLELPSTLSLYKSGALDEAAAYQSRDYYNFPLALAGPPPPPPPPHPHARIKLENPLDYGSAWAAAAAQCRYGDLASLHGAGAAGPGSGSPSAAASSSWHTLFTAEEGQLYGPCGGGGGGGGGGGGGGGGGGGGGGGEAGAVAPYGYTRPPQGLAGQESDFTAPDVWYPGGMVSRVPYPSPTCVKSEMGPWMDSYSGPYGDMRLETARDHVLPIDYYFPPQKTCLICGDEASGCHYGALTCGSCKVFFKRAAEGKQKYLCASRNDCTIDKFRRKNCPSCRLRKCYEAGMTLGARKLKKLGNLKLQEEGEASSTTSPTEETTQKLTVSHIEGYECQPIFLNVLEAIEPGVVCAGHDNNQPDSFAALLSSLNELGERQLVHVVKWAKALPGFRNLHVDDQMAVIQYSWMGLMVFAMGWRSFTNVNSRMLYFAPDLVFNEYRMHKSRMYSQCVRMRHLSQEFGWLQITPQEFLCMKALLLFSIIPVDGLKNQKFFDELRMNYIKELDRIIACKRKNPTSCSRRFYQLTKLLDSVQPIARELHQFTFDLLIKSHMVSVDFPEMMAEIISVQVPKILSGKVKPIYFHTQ

[3] = species on record: Homo sapiens; assay: Selectivity ratio, ratio of IC50 for human androgen receptor in human LNCAP cells to IC50 for human glucocorticoid receptor expressed in CHO-K1 cells harboring firefly luciferase gene
[4] = target: T2, Androgen receptor; assay: Agonist activity at human androgen receptor in human LNCAP cells harboring firefly luciferase gene after 20 hrs by One-Glo luciferase reporter gene assay
[5] = target: T2, Androgen receptor; assay: Agonist activity at human androgen receptor in human LNCAP cells harboring firefly luciferase gene after 20 hrs by One-Glo luciferase reporter gene assay relative to mifepristone; summary of the method: as §1
[6] = target: T3, Progesterone receptor (Homo sapiens, UniProt P06401); assay: Antagonist activity at human progesterone receptor expressed in CHO-K1 cells harboring firefly luciferase gene after 20 hrs by One-Glo luciferase reporter gene assay; summary of the method: as §1
T3 sequence (P06401 whole entry): T1 sequence (whole entry)

[7] = target: T4, Glucocorticoid receptor (Homo sapiens, UniProt P04150); assay: Antagonist activity at human glucocorticoid receptor expressed in CHO-K1 cells harboring firefly luciferase gene after 20 hrs by One-Glo luciferase reporter gene assay
T4 sequence (P04150 whole entry): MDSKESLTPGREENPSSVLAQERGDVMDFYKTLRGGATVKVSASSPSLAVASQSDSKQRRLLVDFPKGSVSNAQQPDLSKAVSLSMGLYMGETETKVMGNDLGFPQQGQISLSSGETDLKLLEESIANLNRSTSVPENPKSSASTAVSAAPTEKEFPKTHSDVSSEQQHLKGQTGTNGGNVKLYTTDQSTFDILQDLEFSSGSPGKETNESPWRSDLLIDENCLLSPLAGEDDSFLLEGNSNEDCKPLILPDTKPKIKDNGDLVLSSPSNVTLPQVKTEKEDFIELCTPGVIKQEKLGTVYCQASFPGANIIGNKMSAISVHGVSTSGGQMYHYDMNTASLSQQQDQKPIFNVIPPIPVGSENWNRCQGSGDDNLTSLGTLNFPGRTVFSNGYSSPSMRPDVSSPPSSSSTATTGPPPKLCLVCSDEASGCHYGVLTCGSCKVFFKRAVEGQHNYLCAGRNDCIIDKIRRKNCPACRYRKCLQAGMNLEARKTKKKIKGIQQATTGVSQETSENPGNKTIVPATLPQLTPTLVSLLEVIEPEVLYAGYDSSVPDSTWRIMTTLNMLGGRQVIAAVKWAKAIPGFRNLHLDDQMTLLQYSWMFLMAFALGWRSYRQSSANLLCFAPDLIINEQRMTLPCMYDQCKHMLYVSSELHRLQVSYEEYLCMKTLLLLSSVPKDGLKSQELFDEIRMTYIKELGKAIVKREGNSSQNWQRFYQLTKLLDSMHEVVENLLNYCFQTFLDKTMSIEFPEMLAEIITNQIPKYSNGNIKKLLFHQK

[8] = target: T5, Glucocorticoid receptor (Homo sapiens) (UniProt P04150); assay: Antagonist activity at human glucocorticoid receptor expressed in CHO-K1 cells harboring firefly luciferase gene assessed as inhibition of glucocorticoid receptor activity at 0.01 to 10000 nM after 20 hrs by One-Glo luciferase reporter gene assay relative to mifepristone; set-up: scale not given: the % may be the effect or the level left; summary of the method: as §1
T5 sequence (whole entry): T4 sequence (P04150 whole entry)

| SMILES | agonist activity [1] | IC50 [2] [nM] | Ratio [3] | EC50 [4] [nM] | Emax at 20 h [5] [%] | IC50 [6] [nM] | IC50 [7] [nM] | Activity [8] [%] |
| --- | --- | --- | --- | --- | --- | --- | --- | --- |
| CCN(CC)c1ccc([C@H]2C[C@@]3(C)[C@@H](CC[C@@]3(O)C#CC(C)(C)C)[C@@H]3CCC4=CC(=O)CC[C@@H]4[C@H]32)cc1 | inactive | 263 | 10 to 30 | > 2500 | 9.4 | 6 | 13.9 |  |
| CCC(C)(C)C#C[C@]1(O)CC[C@H]2[C@@H]3CCC4=CC(=O)CC[C@@H]4[C@H]3[C@@H](c3ccc(N(C)C)cc3)C[C@@]21C | inactive | 175 | 10 to 30 | > 2500 | 7.3 | 21.1 | 12.7 |  |
| CC#C[C@]1(O)CC[C@H]2[C@@H]3CCC4=CC(=O)CC[C@]4(C)[C@H]3[C@@H](c3ccc(N(C)C(C)C)cc3)C[C@@]21C | inactive | 2250 |  | 1140 | 55.9 | 527 | 20.6 |  |
| CC#C[C@]1(O)CC[C@H]2[C@@H]3CCC4=CC(=O)CC[C@]4(C)[C@H]3[C@@H](c3ccc(N4CCCC4)cc3)C[C@@]21C | inactive | 3150 |  | > 2500 | 10.6 | 4070 | 57.9 |  |
| CC(C)(C)C#C[C@]1(O)CC[C@H]2[C@@H]3CCC4=CC(=O)CC[C@@H]4[C@H]3[C@@H](c3ccc(N4CCOCC4)cc3)C[C@@]21C | inactive | 208 | 10 to 30 | > 2500 | 5.1 | 4.8 | 10.3 | 100 |
| CC(C)C#C[C@]1(O)CC[C@H]2[C@@H]3CCC4=CC(=O)CC[C@]4(C)[C@H]3[C@@H](c3ccc(N(C)C)cc3)C[C@@]21C | inactive | > 5000 |  | > 2500 | 8.3 | 2080 | 62 |  |
| CN(C)c1ccc([C@H]2C[C@@]3(C)[C@@H](CC[C@@]3(O)C#CC(F)(F)F)[C@@H]3CCC4=CC(=O)CC[C@]4(C)[C@H]32)cc1 | inactive | 642 |  | > 2500 | 7.3 | 910 | 47.2 |  |
| CCC#C[C@]1(O)CC[C@H]2[C@@H]3CCC4=CC(=O)CC[C@]4(C)[C@H]3[C@@H](c3ccc(N(C)C)cc3)C[C@@]21C | inactive | 2960 |  | > 2500 | 13.2 | 1550 | 73.7 |  |
| CC#C[C@]1(O)CC[C@H]2[C@@H]3CCC4=CC(=O)CC[C@]4(C)[C@H]3[C@@H](c3ccc(N(C)CCOC)cc3)C[C@@]21C | inactive | 1300 |  | > 2500 | 20 | 1640 | 52.1 |  |
| CN(C)c1ccc([C@H]2C[C@@]3(C)[C@@H](CC[C@@]3(O)C#CC(C)(C)C)[C@@H]3CCC4=CC(=O)CC[C@@H]4[C@H]32)cc1 | inactive | 165 | 10 to 30 |  |  | 3.4 |  | 100 |
| CC#C[C@]1(O)CC[C@H]2[C@@H]3CCC4=CC(=O)CC[C@]4(C)[C@H]3[C@@H](c3ccc(OC)cc3)C[C@@]21C | inactive | 561 |  | > 2500 | 14.1 | 1690 | 58.3 |  |
| CC#C[C@]1(O)CC[C@H]2[C@@H]3CCC4=CC(=O)CC[C@]4(C)[C@H]3[C@@H](OCc3ccc(Cl)cc3)C[C@@]21C | inactive | 85 |  | 1890 | 47.8 | 8.2 | 17.6 |  |
| CN1CCN(c2ccc([C@H]3C[C@@]4(C)[C@@H](CC[C@@]4(O)C#CC(C)(C)C)[C@@H]4CCC5=CC(=O)CC[C@@H]5[C@H]43)cc2)CC1 | inactive | 1010 | 10 to 30 | > 2500 | 7.9 | 25.4 | 35.8 |  |
| COCC#C[C@]1(O)CC[C@H]2[C@@H]3CCC4=CC(=O)CC[C@]4(C)[C@H]3[C@@H](c3ccc(N(C)C)cc3)C[C@@]21C | inactive | > 5000 |  | > 2500 | 17.5 | 4240 | 116 |  |
| CC#C[C@]1(O)CC[C@H]2[C@@H]3CCC4=CC(=O)CC[C@]4(C)[C@H]3[C@@H](c3ccc(-n4cccc4)cc3)C[C@@]21C | inactive | 354 |  | > 2500 | 16.5 | 523 | 52.2 |  |
